Assay results as given in ChEMBL document CHEMBL1139804, “In vitro affinities of various halogenated benzamide derivatives as potential radioligands for non-invasive quantification of D(2)-like dopamine receptors” (Bioorg Med Chem, 2007).
pKi: −log10 of the molar value.

What was measured:
D(4) dopamine receptor = biological target: T1, D(4) dopamine receptor (Homo sapiens, UniProt P21917); test: Displacement of [3H]spiperone from dopamine D4.4 receptor in CHO cells; assay type: cell-based
T1 sequence (P21917 whole entry): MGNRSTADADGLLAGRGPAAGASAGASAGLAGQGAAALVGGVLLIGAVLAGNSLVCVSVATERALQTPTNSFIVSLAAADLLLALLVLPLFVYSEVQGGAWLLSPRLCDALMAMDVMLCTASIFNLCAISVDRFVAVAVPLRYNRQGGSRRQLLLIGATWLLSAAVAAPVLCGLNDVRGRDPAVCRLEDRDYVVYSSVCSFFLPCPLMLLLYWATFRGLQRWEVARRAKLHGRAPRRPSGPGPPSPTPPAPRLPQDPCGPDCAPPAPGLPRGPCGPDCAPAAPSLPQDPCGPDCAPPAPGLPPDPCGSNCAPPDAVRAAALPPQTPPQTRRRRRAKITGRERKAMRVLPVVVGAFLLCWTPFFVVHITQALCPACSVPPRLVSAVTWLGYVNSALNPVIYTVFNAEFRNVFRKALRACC
Summary of the method: (§1)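 Competition binding used membranes from stably transfected CHO cells expressing human D2long, D2short, D3 or D4.4 receptor, with [³H]spiperone at 0.1 nM final.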

[1] = Displacement of [3H]ketanserin from serotonin 5-HT2 receptor in pig cortical membrane
D(2) dopamine receptor [2] = biological target: T2, D(2) dopamine receptor (Homo sapiens, UniProt P14416); test: Displacement of [3H]spiperone from dopamine D2long receptor in CHO cells; assay type: cell-based; summary of the method: as §1
D(3) dopamine receptor = D(3) dopamine receptor (Homo sapiens, UniProt P35462); test: Displacement of [3H]spiperone from dopamine D3 receptor in CHO cells; assay type: cell-based; summary of the method: as §1
[3] = Displacement of [3H]prazosin from adrenergic-alpha-1 receptor in pig cortical membrane
D(1A) dopamine receptor = D(1A) dopamine receptor (Sus scrofa, UniProt P50130); test: Displacement of [3H]SCH23990 from dopamine D1 receptor in pig striatal membrane; assay type: cell membranes, Striatum
D(2) dopamine receptor [4] = biological target: T2, D(2) dopamine receptor; test: Displacement of [3H]spiperone from dopamine D2short receptor in CHO cells; assay type: cell-based; summary of the method: as §1
[5] = Displacement of [3H]8HO-DPAT from serotonin 5-HT1A receptor in pig cortical membrane
[6] = Lipophilicity, log D at pH 7.4; settings: buffer

D(3) dopamine receptor, sequence (P35462 whole entry): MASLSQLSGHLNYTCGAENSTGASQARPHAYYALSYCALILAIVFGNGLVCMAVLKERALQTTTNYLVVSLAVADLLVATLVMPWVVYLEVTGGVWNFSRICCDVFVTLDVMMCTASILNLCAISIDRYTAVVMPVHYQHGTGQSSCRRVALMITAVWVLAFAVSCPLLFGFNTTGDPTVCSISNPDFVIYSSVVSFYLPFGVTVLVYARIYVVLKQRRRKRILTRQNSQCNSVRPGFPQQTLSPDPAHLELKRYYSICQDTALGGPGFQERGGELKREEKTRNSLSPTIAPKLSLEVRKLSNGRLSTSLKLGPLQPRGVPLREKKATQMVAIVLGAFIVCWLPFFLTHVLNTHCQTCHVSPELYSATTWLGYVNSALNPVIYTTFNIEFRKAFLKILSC
D(1A) dopamine receptor, sequence (P50130 whole entry): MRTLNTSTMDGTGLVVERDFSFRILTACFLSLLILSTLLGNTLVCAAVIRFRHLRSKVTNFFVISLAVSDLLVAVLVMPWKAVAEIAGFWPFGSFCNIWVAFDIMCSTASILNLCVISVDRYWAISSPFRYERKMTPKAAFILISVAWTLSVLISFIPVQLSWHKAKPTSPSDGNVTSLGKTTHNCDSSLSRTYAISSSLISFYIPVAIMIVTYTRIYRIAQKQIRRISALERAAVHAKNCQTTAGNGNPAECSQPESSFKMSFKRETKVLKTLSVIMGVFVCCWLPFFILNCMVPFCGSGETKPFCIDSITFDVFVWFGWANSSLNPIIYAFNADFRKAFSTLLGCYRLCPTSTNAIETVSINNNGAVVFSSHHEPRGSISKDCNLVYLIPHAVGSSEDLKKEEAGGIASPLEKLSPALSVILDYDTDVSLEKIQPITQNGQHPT
T2 sequence (P14416 whole entry): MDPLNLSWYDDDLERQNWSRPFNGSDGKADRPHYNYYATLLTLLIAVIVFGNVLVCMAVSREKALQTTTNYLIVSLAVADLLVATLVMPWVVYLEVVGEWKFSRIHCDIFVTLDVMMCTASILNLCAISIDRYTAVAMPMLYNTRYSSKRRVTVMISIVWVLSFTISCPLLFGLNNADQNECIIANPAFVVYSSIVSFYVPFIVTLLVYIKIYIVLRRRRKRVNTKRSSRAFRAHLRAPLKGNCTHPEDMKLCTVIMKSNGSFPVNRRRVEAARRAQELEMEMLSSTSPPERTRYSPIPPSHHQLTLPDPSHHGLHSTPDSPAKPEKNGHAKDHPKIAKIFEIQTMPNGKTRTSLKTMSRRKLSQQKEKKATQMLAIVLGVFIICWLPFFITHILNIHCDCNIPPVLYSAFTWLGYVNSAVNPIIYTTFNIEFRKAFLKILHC

| SMILES | pKi (D(4) dopamine receptor) | pKi [1] | pKi (D(2) dopamine receptor [2]) | pKi (D(3) dopamine receptor) | pKi [3] | pKi (D(1A) dopamine receptor) | pKi (D(2) dopamine receptor [4]) | pKi [5] | logD [6] |
| --- | --- | --- | --- | --- | --- | --- | --- | --- | --- |
| C=CCN1CCC[C@H]1CNC(=O)c1cc(Br)cc(OC)c1OC | 6.68 | 5.96 | 9.07 | 9.22 | 5.80 | 4.89 | 9.06 | 6.85 | 2.83 |
| C=CCN1CCC[C@H]1CNC(=O)c1cc(I)cc(OC)c1OC | 6.60 | 6.31 | 9.17 | 9.34 | 5.96 | 4.74 | 9.13 | 6.82 | 2.91 |
| C=CCN1CCC[C@H]1CNC(=O)c1cc(I)ccc1OC | 6.20 | 5.62 | 7.85 | 7.96 | 5.70 | 4.89 | 7.82 | 6.77 | 2.81 |
| C=CCN1CCC[C@H]1CNC(=O)c1cc(Br)ccc1OC | 5.77 | 5.68 | 7.64 | 7.66 | 5.70 | 4.77 | 7.57 | 6.64 | 2.71 |
| C=CCN1CCC[C@H]1CNC(=O)c1cc(CCCF)ccc1OC | 5.52 | 5.35 | 7.52 | 7.48 | 5.72 | 4.52 | 7.52 | 5.64 | 2.63 |
| C=CCN1CCC[C@H]1CNC(=O)c1cc(CCCF)cc(OC)c1OC [FALLYPRIDE] | 5.89 | 5.43 | 8.66 | – | 6.01 | 4.74 | 8.68 | 5.96 | 2.66 |
| CCN1CCC[C@H]1CNC(=O)c1c(OC)ccc(I)c1O [IOLOPRIDE] | 6.24 | 5.70 | 8.38 | 8.38 | 5.72 | 4.92 | 8.38 | 5.96 | 3.13 |
| CCN1CCC[C@H]1CNC(=O)c1c(O)c(Cl)cc(Cl)c1OC [RACLOPRIDE] | 5.51 | 5.46 | – | 7.82 | 5.52 | 4.43 | – | 5.36 | – |
